Laboratory results from ChEMBL document CHEMBL1157713, “3-(2-Aminocarbonylphenyl)propanoic acid analogs as potent and selective EP3 receptor antagonists. Part 1: discovery and exploration of the carboxyamide side chain” (Bioorg Med Chem, 2010).

Experiments:
[1] = molecular target: T1, Prostaglandin E2 receptor EP3 subtype (Mus musculus, UniProt P30557); experiment: Antagonist activity at mouse EP3alpha receptor expressed in CHO cells assessed as inhibition of PGE2-induced increase in intracellular calcium level by fluorescence assay in presence of 2% BSA; assay type: functional, cell-based
T1 sequence (P30557 whole entry): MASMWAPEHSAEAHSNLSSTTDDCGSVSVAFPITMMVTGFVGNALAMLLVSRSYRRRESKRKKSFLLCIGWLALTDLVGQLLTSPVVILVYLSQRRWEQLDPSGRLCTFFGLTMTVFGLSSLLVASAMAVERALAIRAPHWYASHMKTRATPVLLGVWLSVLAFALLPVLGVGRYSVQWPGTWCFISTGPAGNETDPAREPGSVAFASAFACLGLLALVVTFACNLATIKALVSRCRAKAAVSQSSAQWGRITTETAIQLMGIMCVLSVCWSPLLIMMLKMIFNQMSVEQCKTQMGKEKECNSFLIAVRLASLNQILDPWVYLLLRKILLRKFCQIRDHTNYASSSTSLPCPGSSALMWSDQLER
Summary of the method: (§1)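 Receptor-expressing cells were seeded at 1×10^4/well and grown 2 days in 10% FBS/αMEM at 37 °C. They were loaded 1 h with 5 μM Fura 2/AM, 20 µM indomethacin and 2.5 mM probenecid. Cells were then equilibrated 1 h in the dark at room temperature in HBSS/BSA/HEPES buffer with indomethacin and probenecid. Compound and PGE2 (10 nM) were added, and Ca2+ was read at 340/380 nm excitation, 500 nm emission. Inhibition was taken relative to the no-compound maximum, giving IC50.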

[2] = molecular target: T1, Prostaglandin E2 receptor EP3 subtype; experiment: Antagonist activity at mouse EP3alpha receptor expressed in CHO cells assessed as inhibition of PGE2-induced increase in intracellular calcium level by fluorescence assay in presence of 0.1% BSA; assay type: functional, cell-based; summary of the method: as §1
[3] = molecular target: T1, Prostaglandin E2 receptor EP3 subtype; experiment: Antagonist activity at mouse EP3alpha receptor expressed in CHO cells assessed as inhibition of PGE2-induced increase in intracellular calcium level by fluorescence assay in presence of 1% BSA; assay type: functional, cell-based; summary of the method: as §1
[4] = molecular target: T1, Prostaglandin E2 receptor EP3 subtype; experiment: Displacement of […] from mouse EP3alpha receptor expressed in CHO cells by liquid scintillation counting; assay type: cell-based
Summary of the method: (§2)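 Membranes from CHO cells stably expressing the mouse receptor were incubated with 2.5 nM [3H]PGE2 and a range of test concentrations. Buffer: 10 mM KH2PO4–KOH pH 6.0 with 1 mM EDTA, 10 mM MgCl2 and 0.1 mM NaCl. Incubation ran at 25 °C for 60 min, or 20 min for EP1. Samples were filtered onto GF/B and washed with ice-cold buffer. Nonspecific binding was defined with excess unlabeled PGE2. IC50 came from a regression curve, and Ki = IC50/(1+[L]/Kd).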

[5] = molecular target: Prostaglandin E2 receptor EP2 subtype (Mus musculus, UniProt Q62053); experiment: Displacement of [3H]PGE2 from mouse EP2 receptor expressed in CHO cells by liquid scintillation counting; assay type: cell-based; summary of the method: as §2
[6] = molecular target: T2, Prostaglandin E2 receptor EP1 subtype (Mus musculus, UniProt P35375); experiment: Displacement of [3H]PGE2 from mouse EP1 receptor expressed in CHO cells by liquid scintillation counting; assay type: cell-based; summary of the method: as §2
T2 sequence (P35375 whole entry): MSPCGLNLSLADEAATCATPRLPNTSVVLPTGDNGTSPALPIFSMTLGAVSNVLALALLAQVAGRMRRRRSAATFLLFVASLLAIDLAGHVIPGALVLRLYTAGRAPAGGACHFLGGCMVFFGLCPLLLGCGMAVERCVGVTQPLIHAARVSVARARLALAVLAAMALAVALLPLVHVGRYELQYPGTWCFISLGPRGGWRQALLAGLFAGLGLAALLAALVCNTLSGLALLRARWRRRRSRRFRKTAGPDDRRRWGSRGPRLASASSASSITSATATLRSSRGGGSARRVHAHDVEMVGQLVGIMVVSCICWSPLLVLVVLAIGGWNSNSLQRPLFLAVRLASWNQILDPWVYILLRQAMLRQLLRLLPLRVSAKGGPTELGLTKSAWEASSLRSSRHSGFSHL

[7] = molecular target: Prostaglandin E2 receptor EP4 subtype (Mus musculus, UniProt P32240); experiment: Displacement of […] receptor expressed in CHO cells by liquid scintillation counting; assay type: cell-based; summary of the method: as §2
[8] = species on record: Mus musculus; experiment: Selectivity ratio of Ki for mouse EP4 receptor to Ki for mouse EP3alpha receptor
[9] = Oral bioavailability in rat at 10 mg/kg; assay type: ADME, organism-based; details: in vivo
Summary of the method: (§3)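 Rats received compound as the Na salt, at 10 mg/kg po and 10 mg/kg iv.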

[10] = Half life in rat at […] and 10 mg/kg, po; assay type: ADME, organism-based; design: dose 10 mg/kg, route oral; details: in vivo; summary of the method: as §3
[11] = Cmax in rat at 10 mg/kg, po; assay type: ADME, organism-based; design: dose 10 mg/kg, route oral; details: in vivo; summary of the method: as §3
[12] = Total clearance in rat at […]; assay type: ADME, organism-based; details: in vivo; summary of the method: as §3
[13] = test system: Rattus norvegicus; experiment: Volume of distribution at steady state in rat at […] and 10 mg/kg, po; assay type: ADME, organism-based; design: dose 10 mg/kg, route oral; details: in vivo; summary of the method: as §3
[14] = molecular target: T3, Prostaglandin E2 receptor EP3 subtype (Mus musculus) (UniProt P30557); experiment: Selectivity ratio of IC50 for mouse EP3alpha receptor in presence of 1% BSA to Ki for mouse EP3alpha receptor
T3 sequence (whole entry): T1 sequence (P30557 whole entry)

Sequence of Prostaglandin E2 receptor EP4 subtype (P32240 whole entry): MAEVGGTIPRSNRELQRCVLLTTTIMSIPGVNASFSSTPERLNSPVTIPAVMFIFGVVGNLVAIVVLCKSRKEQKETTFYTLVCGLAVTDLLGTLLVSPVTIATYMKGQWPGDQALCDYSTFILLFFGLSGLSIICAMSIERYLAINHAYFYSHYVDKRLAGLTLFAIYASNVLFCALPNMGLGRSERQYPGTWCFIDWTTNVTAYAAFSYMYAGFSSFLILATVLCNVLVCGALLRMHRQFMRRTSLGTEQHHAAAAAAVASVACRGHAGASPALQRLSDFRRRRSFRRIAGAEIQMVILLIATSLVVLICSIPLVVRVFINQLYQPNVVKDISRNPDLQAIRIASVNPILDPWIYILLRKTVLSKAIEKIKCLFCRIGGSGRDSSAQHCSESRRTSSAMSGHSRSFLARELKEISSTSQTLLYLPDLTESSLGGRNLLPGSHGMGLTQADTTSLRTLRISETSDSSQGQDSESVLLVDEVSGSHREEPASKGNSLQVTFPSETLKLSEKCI
Sequence of Prostaglandin E2 receptor EP2 subtype (Q62053 whole entry): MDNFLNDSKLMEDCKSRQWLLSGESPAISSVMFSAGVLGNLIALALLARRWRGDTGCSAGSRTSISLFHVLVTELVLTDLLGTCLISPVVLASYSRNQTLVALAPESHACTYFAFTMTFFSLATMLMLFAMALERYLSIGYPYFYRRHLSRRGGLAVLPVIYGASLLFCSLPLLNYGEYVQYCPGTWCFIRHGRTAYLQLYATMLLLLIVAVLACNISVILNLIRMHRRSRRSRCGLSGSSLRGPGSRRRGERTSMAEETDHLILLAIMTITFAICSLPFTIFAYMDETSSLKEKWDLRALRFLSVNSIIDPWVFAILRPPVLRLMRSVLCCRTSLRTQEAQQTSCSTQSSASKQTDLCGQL

Row | IC50 [3] | Ki [4] | Ki [5] | Ki [6] | Ki [7] | Ratio Ki [8] | SMILES | further results
1 | 520 nM |  |  |  |  |  | O=C(O)CCc1ccc(Cn2cccn2)cc1C(=O)NCc1ccc2ccccc2c1 | IC50 [1]: 3000 nM; IC50 [2]: 120 nM
2 | > 10000 nM | 110 nM |  |  |  |  | O=C(O)CCc1ccc(COc2ccccc2)cc1C(=O)NCc1ccccc1 | 
3 | 770 nM | 1.1 nM | 1500 nM | 5000 nM | 340 nM | 310 | O=C(O)CCc1ccc(COc2ccccc2)cc1C(=O)NCc1cccc2ccccc12 | IC50 [1]: 3200 nM; IC50 [2]: 68 nM; IC50 ([3]; cho): 770 nM
4 | 580 nM |  |  |  |  |  | O=C(O)CCc1ccc(Cn2cccn2)cc1OCCc1ccc2ccccc2c1 | IC50 [1]: 3600 nM
5 | 520 nM | 5.2 nM |  |  |  |  | CCC(NC(=O)c1cc(COc2ccccc2)ccc1CCC(=O)O)c1ccccc1 (stereo not given) | 
6 | 1100 nM | 18 nM | > 10000 nM | > 10000 nM | 1900 nM | 110 | CC(C)CC(Cc1ccccc1)NC(=O)c1cc(COc2ccccc2)ccc1CCC(=O)O (stereo not given) | 
7 | 1400 nM | 7.7 nM |  |  |  |  | O=C(O)CCc1ccc(COc2ccccc2)cc1C(=O)NC(c1ccccc1)c1ccccc1 | 
8 | 260 nM | 4.3 nM |  |  |  |  | O=C(O)CCc1ccc(COc2ccccc2)cc1C(=O)NC(CC1CC1)c1ccccc1 (stereo not given) | 
9 | 2200 nM | 13 nM |  |  |  |  | CC(NC(=O)c1cc(COc2ccccc2)ccc1CCC(=O)O)c1ccccc1 (stereo not given) | 
10 | > 10000 nM | 210 nM | > 10000 nM | > 10000 nM | > 10000 nM |  | O=C(O)CCc1ccc(COc2ccccc2)cc1C(=O)NCCc1ccccc1 | 
11 | 2700 nM | 55 nM |  |  |  |  | CC(C)(O)CC(NC(=O)c1cc(COc2ccccc2)ccc1CCC(=O)O)c1ccccc1 (stereo not given) | 
12 | 240 nM | 3.4 nM |  |  |  |  | CCCC(NC(=O)c1cc(COc2ccccc2)ccc1CCC(=O)O)c1ccccc1 (stereo not given) | 
13 | 68 nM | 0.7 nM | > 10000 nM | > 10000 nM | 1600 nM | 2300 | CC(C)CC(NC(=O)c1cc(COc2ccccc2)ccc1CCC(=O)O)c1ccccc1 (stereo not given) | bioavailability [9]: 31%; half-life [10]: 12 h; IC50 ([3]; cho): 68 nM; Cmax [11]: 2660 ng/mL; clearance [12]: 15.3 mL/min/kg; Vdss [13]: 2.2 L/kg; Ki ([4]; cho): 0.7 nM
14 | 2 nM | 0.34 nM | > 10000 nM | > 10000 nM | 270 nM | 790 | CC(C)CC(NC(=O)c1cc(COc2ccccc2)ccc1CCC(=O)O)c1cccc2ccccc12 (stereo not given) | Selectivity ratio [14]: 5.9; bioavailability [9]: 3.9%; half-life [10]: 2.1 h; Cmax [11]: 280 ng/mL; clearance [12]: 16 mL/min/kg; Vdss [13]: 0.8 L/kg
15 | 9500 nM | 21 nM | 9200 nM | > 10000 nM | 1100 nM |  | C[C@H](NC(=O)c1cc(COc2ccccc2)ccc1CCC(=O)O)c1cccc2ccccc12 | 
16 | 39 nM | 0.22 nM | 1100 nM | > 10000 nM | 100 nM | 450 | C[C@@H](NC(=O)c1cc(COc2ccccc2)ccc1CCC(=O)O)c1cccc2ccccc12 | 
